Data from ChEMBL document CHEMBL4043163, “Methyl propiolate and 3-butynone: Starting points for synthesis of amphiphilic 1,2,3-triazole peptidomimetics for antimicrobial evaluation” (Bioorg Med Chem, 2017).
Activity calls are given as the source filed them. No cut-off for these calls is given here.

Columns and labels:
[1] = test system: Enterococcus faecalis; experiment: Antimicrobial activity against Enterococcus faecalis ATCC 29212 assessed as growth inhibition incubated overnight at 37degC by visual and photometry based method; format: functional
[2] = test system: Staphylococcus aureus; experiment: Antimicrobial activity against Staphylococcus aureus ATCC 25923 assessed as growth inhibition incubated overnight at 37degC by visual and photometry based method; format: functional
[3] = test system: Streptococcus agalactiae; experiment: Antimicrobial activity against Streptococcus agalactiae ATCC 12386 assessed as growth inhibition incubated overnight at 37degC by visual and photometry based method; format: functional
[4] = test system: Escherichia coli; experiment: Antimicrobial activity against Escherichia coli ATCC 25922 assessed as growth inhibition incubated overnight at 37degC by visual and photometry based method; format: functional
[5] = test system: Pseudomonas aeruginosa; experiment: Antimicrobial activity against Pseudomonas aeruginosa ATCC 27853 assessed as growth inhibition incubated overnight at 37degC by visual and photometry based method; format: functional
[6] = test system: Enterococcus faecalis; experiment: Antimicrobial activity against Enterococcus faecalis ATCC 29212 assessed as growth inhibition at =<64 ug/ml incubated overnight at 37degC by visual and photometry based method; format: functional
[7] = test system: Escherichia coli; experiment: Antimicrobial activity against Escherichia coli ATCC 25922 assessed as growth inhibition =<64 ug/ml incubated overnight at 37degC by visual and photometry based method; format: functional
[8] = test system: HepG2; experiment: Cytotoxicity against human HepG2 cells incubated for 24 hrs by CellTiter 96 aqueous one solution reagent based assay; format: cell-based; details: HepG2, 24 h
Method in brief: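 HepG2 seeded 20,000 cells/well overnight, then exposed 24 h to a concentration range in serum-free MEM Earle's (gentamycin, NEAA, pyruvate, alanyl-glutamine); MTS reagent 1 h, absorbance 485 nm; % survival versus medium and Triton X-100 controls; EC50 from four-parameter normalized nonlinear regression.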

[9] = Selectivity index, ratio of EC50 for human HepG2 cells to MIC for Streptococcus agalactiae ATCC 12386; format: toxicity; details: read-out: Selectivity Index
Method in brief: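 Selectivity index computed as HepG2 EC50 (24 h MTS assay) divided by S. agalactiae MIC.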

[10] = test system: Staphylococcus epidermidis; experiment: Inhibition of biofilm formation of Staphylococcus epidermidis at =<64 ug/ml incubated overnight at 37degC by crystal violet based assay; format: functional
[11] = test system: Staphylococcus aureus; experiment: Antimicrobial activity against Staphylococcus aureus ATCC 25923 assessed as growth inhibition =<64 ug/ml incubated overnight at 37degC by visual and photometry based method; format: functional
[12] = test system: Staphylococcus epidermidis; experiment: Inhibition of biofilm formation of Staphylococcus epidermidis incubated overnight at 37degC by crystal violet based assay; format: functional
[13] = test system: Pseudomonas aeruginosa; experiment: Antimicrobial activity against Pseudomonas aeruginosa ATCC 27853 assessed as growth inhibition =<64 ug/ml incubated overnight at 37degC by visual and photometry based method; format: functional

Compound	MIC [1]	MIC [2]	MIC [3]	MIC [4]	MIC [5]	growth inhibition (GI) [6]	growth inhibition (GI) [7]	EC50 [8] [µg/mL]	selectivity ratio [9]	inhibition [10]	growth inhibition (GI) [11]	MIC [12] [µg/mL]	growth inhibition (GI) [13]
CC(C)(C)c1ccc(Cn2cc(C(=O)N3CCNCC3)nn2)cc1	inactive	inactive	inactive	inactive	inactive								
CCCCCCCn1cc(C(=O)N2CCN(C(=N)N)CC2)nn1	inactive	inactive	inactive	inactive	inactive								
CC(C)(C)c1cc(Cn2cc(C(=O)NCCNC(=N)N)nn2)cc(C(C)(C)C)c1.Cl	64 µg/mL	32 µg/mL	16 µg/mL	64 µg/mL	32 µg/mL								
CN1CCN(C(=O)c2cn(C34CC5CC(CC(C5)C3)C4)nn2)CC1	inactive	inactive	inactive	inactive	inactive								
CC(C)(C)c1ccc(Cn2cc(C(=O)NCCN)nn2)cc1	inactive	inactive	inactive	inactive	inactive								
CC(C)(C)c1cc(Cn2cc(C(=O)N3CCN(C(=N)N)CC3)nn2)cc(C(C)(C)C)c1.Cl		64 µg/mL	32 µg/mL		64 µg/mL	inactive	inactive						
CC(C)(C)c1cc(-n2cc(C(=O)NCCN)nn2)cc(C(C)(C)C)c1.Cl	32 µg/mL	16 µg/mL	16 µg/mL	16 µg/mL	32 µg/mL			8	0.5	inactive			
CCCCCCCn1cc(C(=O)NCCN)nn1	inactive	inactive	inactive	inactive	inactive								
CN1CCN(C(=O)c2cn(Cc3ccc(C(C)(C)C)cc3)nn2)CC1	inactive	inactive	inactive	inactive	inactive								
CCCCCCCOc1ccc(-n2cc(/C(C)=N/NC(=N)N)nn2)cc1.O=C(O)C(F)(F)F	32 µg/mL		8 µg/mL	16 µg/mL	64 µg/mL			2	0.25		inactive	8	
N=C(N)NCCNC(=O)c1cn(C23CC4CC(CC(C4)C2)C3)nn1	inactive	inactive	inactive	inactive	inactive								
N=C(N)N1CCN(C(=O)c2cn(C34CC5CC(CC(C5)C3)C4)nn2)CC1	inactive	inactive	inactive	inactive	inactive								
CCCCCCCn1cc(C(=O)NCCNC(=N)N)nn1	inactive	inactive	inactive	inactive	inactive								
NCCNC(=O)c1cn(C23CC4CC(CC(C4)C2)C3)nn1	inactive	inactive	inactive	inactive	inactive								
CC(C)(C)c1cc(COc2ccc(-n3cc(C(=O)NCCNC(=N)N)nn3)cc2)cc(C(C)(C)C)c1.Cl	16 µg/mL	8 µg/mL	4 µg/mL				inactive	16.2	4.04			2	inactive
C/C(=N\NC(=N)N)c1cn(Cc2cc(C(C)(C)C)cc(C(C)(C)C)c2)nn1.Cl	8 µg/mL	4 µg/mL	4 µg/mL	8 µg/mL	8 µg/mL			2.3	0.57			4	
C/C(=N\NC(=N)N)c1cn(-c2cc(C(C)(C)C)cc(C(C)(C)C)c2)nn1.O=C(O)C(F)(F)F	4 µg/mL	4 µg/mL	2 µg/mL	4 µg/mL	16 µg/mL			2.6	1.32			4	
C/C(=N\NC(=N)N)c1cn(-c2ccc(OCc3cc(C(C)(C)C)cc(C(C)(C)C)c3)cc2)nn1.Cl	64 µg/mL		0.5 µg/mL				inactive	1.9	3.86		inactive	4	inactive
GENTAMICIN	10 µg/mL	0.13 µg/mL	4 µg/mL										
CCCCCCCn1cc(C(=O)N2CCN(C)CC2)nn1	inactive	inactive	inactive	inactive	inactive								
CCCCCCCOc1ccc(-n2cc(C(=O)NCCN)nn2)cc1.Cl		4 µg/mL	8 µg/mL		16 µg/mL	inactive	inactive	3.5	0.44			4	
CC(C)(C)c1cc(Cn2cc(C(=O)NCCN)nn2)cc(C(C)(C)C)c1.Cl		64 µg/mL	64 µg/mL	32 µg/mL	64 µg/mL	inactive							
CCCCCCCOc1ccc(-n2cc(C(=O)NCCNC(=N)N)nn2)cc1.Cl	16 µg/mL	4 µg/mL	8 µg/mL	8 µg/mL	8 µg/mL			23.8	2.97			4	
CC(C)(C)c1ccc(Cn2cc(C(=O)NCCNC(=N)N)nn2)cc1	inactive	inactive	inactive	inactive	inactive								
CC(C)(C)c1cc(Cn2cc(C(=O)N3CCNCC3)nn2)cc(C(C)(C)C)c1.Cl		64 µg/mL	64 µg/mL	64 µg/mL		inactive							inactive
CN1CCN(C(=O)c2cn(Cc3cc(C(C)(C)C)cc(C(C)(C)C)c3)nn2)CC1	inactive	inactive	inactive	inactive	inactive								
O=C(c1cn(C23CC4CC(CC(C4)C2)C3)nn1)N1CCNCC1	inactive	inactive	inactive	inactive	inactive								
CC(C)(C)c1cc(-n2cc(C(=O)NCCNC(=N)N)nn2)cc(C(C)(C)C)c1.Cl	16 µg/mL	8 µg/mL	8 µg/mL	16 µg/mL	16 µg/mL			31.3	3.91			4	
CC(C)(C)c1cc(COc2ccc(-n3cc(C(=O)NCCN)nn3)cc2)cc(C(C)(C)C)c1.Cl	8 µg/mL		2 µg/mL		16 µg/mL		inactive	2.9	1.44		inactive	8	
CCCCCCCn1cc(C(=O)N2CCNCC2)nn1	inactive	inactive	inactive	inactive	inactive								
